A1 apoptosis 2 = blocks A1, raising caspase activity; MEF A1-2A-BIM cells, caspase-Glo luminescence, 3 h; percent of clofoctol response, DMSO zero; caspase activation, % (test concentration not listed); 24,000 tested, under 10 active; in the data active = caspase activation above about 5.9%
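Material: A1-2A-BIM-expressing MEF cells. Buffer or medium: RPMI-1640 plus 10% FBS. Incubation: cells settled overnight, compound exposure 3 h at 37 °C, 5% CO2. Signal: Caspase-Glo 3/7 luminescence, 1 h at room temperature.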
INS-1E ATP HTS = rescue of cytokine-induced death in INS-1E beta cells; INS-1E cytokine-induced death, ATP luminescence, 48 h; normalised: neutral wells 0, positive control 100; protection from cytokine-induced ATP loss, % at 10 µM; actives 0.1% (n = 20,000);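 active = mean replicate protection from cytokine-induced ATP loss at least 50% and at least 75% of replicates each reaching 50%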
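Assay system: INS-1E rat insulinoma cells. Amount: 8000 cells per well. Medium: phenol-red-free RPMI with 5% fetal bovine serum. Reagent: IL-1β, TNF-α and IFN-γ cytokine mix. Doses: one compound concentration, pin transfer. Schedule: 48 h co-treatment, 10 min post-lysis read. Detection: CellTiter-Glo luminescence measuring cellular ATP.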
T cruzi intra = blocks T. cruzi growth inside host cells. intracellular Trypanosoma cruzi in host cells, plate reader. activity score (inhibition), % at 5.01 µM. actives 4.9% (n = 22,000); in the data active = activity score above about 55%;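 note: parasites and compound incubated about four days before reading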
Each line names hits and unclear results; the compound was inactive in the other large screens. Many of the other results were omitted from the sample, so hits are more common in it than they were.

[N-]=[N+]=NCc1ccccc1C[C@@]1(C(=O)NCc2ccccc2)N=C(c2ccc(OCCCO)cc2)O[C@@H]1c1ccccc1	none (no result: INS-1E ATP HTS, T cruzi intra)
COc1cc(O)cc(OC)c1/C=N/NC(=O)CCCCCCC(=O)Nc1ccccc1O	none
C[C@@H]1CN([C@@H](C)CO)C(=O)Cc2cc(NC(=O)Nc3ccc(C(F)(F)F)cc3)ccc2O[C@@H]1CN(C)Cc1ccncc1	T cruzi intra 69
C[C@H](CO)N1C[C@H](C)[C@H](CN(C)S(C)(=O)=O)Oc2ncc(C#Cc3ccc(F)cc3)cc2C1=O	none (no result: A1 apoptosis 2, INS-1E ATP HTS)
COc1ccc(Br)cc1/C=N/NC(=O)c1ccccn1	none
C[C@H]1CN([C@@H](C)CO)C(=O)c2cccc(NS(=O)(=O)c3ccc(Cl)cc3)c2O[C@H]1CN(C)Cc1ccc(-c2ccccc2)cc1	T cruzi intra 59 (no result: A1 apoptosis 2)
C[C@H](CO)N1C[C@H](C)[C@@H](CN(C)Cc2ccccc2)Oc2c(NC(=O)c3ccncc3)cccc2C1=O	T cruzi intra 79 (no result: A1 apoptosis 2)
COC(=O)c1ccc(/C=N/NC(=O)c2ccccn2)cc1	none (no result: INS-1E ATP HTS, T cruzi intra)
C[C@H](CO)N1C[C@H](C)[C@H](CN(C)Cc2ccc(C(F)(F)F)cc2)Oc2ccc(NC(=O)c3ccncc3)cc2CC1=O	none
COc1ccc(CN(C)C[C@H]2Oc3ccc(NC(=O)C4CCCCC4)cc3CC(=O)N([C@@H](C)CO)C[C@@H]2C)cc1	T cruzi intra 64 (no result: A1 apoptosis 2)
C[C@@H]1CCCCO[C@H](CN(C)C(=O)Nc2ccc(C(F)(F)F)cc2)[C@@H](C)CN([C@H](C)CO)C(=O)c2cc(NC(=O)CCC(F)(F)F)ccc2O1	T cruzi intra 66
C[C@H](CO)N1C[C@H](C)[C@H](CN(C)S(=O)(=O)c2ccccc2)Oc2ncc(-c3cc4ccccc4o3)cc2C1=O	T cruzi intra 61.6 (no result: INS-1E ATP HTS)
C[C@@H]1CN([C@H](C)CO)C(=O)c2cccc(NC(=O)Nc3ccccc3)c2O[C@@H]1CN(C)Cc1ccc(Cl)c(Cl)c1	none (no result: A1 apoptosis 2)
C[C@@H]1CCCCO[C@H](CN(C)C(=O)Nc2ccc(F)cc2)[C@H](C)CN([C@H](C)CO)C(=O)c2cc(NS(=O)(=O)c3ccc(Cl)cc3)ccc2O1	none (no result: INS-1E ATP HTS, T cruzi intra)
C[C@@H]1CN([C@@H](C)CO)C(=O)c2cccc(NC(=O)c3ccncc3)c2O[C@@H]1CN(C)Cc1ccccc1	none (no result: A1 apoptosis 2)
O=C(CCCCCC(=O)Nc1ccccc1O)N/N=C/[C@@H](O)[C@H](O)[C@H](O)CO	none (no result: INS-1E ATP HTS, T cruzi intra)
C[C@H]1CN([C@@H](C)CO)C(=O)CCCn2nncc2CO[C@@H]1CN(C)Cc1ccc(C(F)(F)F)cc1	none (no result: INS-1E ATP HTS)
Cc1ccc(S(=O)(=O)Nc2ccc3c(c2)CC(=O)N([C@H](C)CO)C[C@H](C)[C@H](CN(C)Cc2ccc(Cl)c(Cl)c2)O3)cc1	none
C[C@@H]1CN([C@H](C)CO)C(=O)c2cccc(NC(=O)C3CCCCC3)c2O[C@@H]1CN(C)Cc1ccc(Oc2ccccc2)cc1	none
C[C@@H]1CN([C@@H](C)CO)C(=O)c2cc(NS(=O)(=O)c3ccc(Cl)cc3)ccc2O[C@H]1CN(C)Cc1ccc(Cl)c(Cl)c1	T cruzi intra 58
C[C@H](CO)N1C[C@H](C)[C@H](CN(C)C(=O)Nc2cccc3ccccc23)Oc2ncc(-c3cc4ccccc4o3)cc2C1=O	T cruzi intra 70.7 (no result: INS-1E ATP HTS)
C[C@@H]1CN([C@@H](C)CO)C(=O)Cc2cc(NC(=O)Nc3cccc4ccccc34)ccc2O[C@H]1CN(C)CC1CC1	none (no result: INS-1E ATP HTS, T cruzi intra)
C[C@H]1CN([C@@H](C)CO)C(=O)Cc2cc(N(C)C)ccc2O[C@@H]1CN(C)Cc1ccccc1	T cruzi intra 58.2
C[C@@H]1CN([C@H](C)CO)C(=O)Cc2cc(NS(=O)(=O)c3ccc(F)cc3)ccc2O[C@@H]1CN(C)S(=O)(=O)c1ccc(Cl)cc1	T cruzi intra 58 (no result: A1 apoptosis 2)
COc1ccc(CN(C)C[C@@H]2OCCCC[C@H](C)Oc3ccc(NS(=O)(=O)c4ccc(Cl)cc4)cc3C(=O)N([C@@H](C)CO)C[C@@H]2C)cc1	none (no result: INS-1E ATP HTS, T cruzi intra)
C[C@H](CO)N1C[C@H](C)[C@H](CN(C)Cc2ccc(Cl)c(Cl)c2)Oc2c(NC(=O)Nc3ccc4c(c3)OCO4)cccc2C1=O	T cruzi intra 82 (no result: A1 apoptosis 2)
C=CCOC(=O)[C@H]1[C@@H]2C(=O)O[C@@H](c3ccccc3)[C@@H](c3ccccc3)N2[C@@H](c2ccc(OCCOC(=O)[C@@H]3C[C@@H]4C(=O)N5CCC[C@H]5C(=O)N4[C@@H]3c3cccc(OCCO)c3)cc2)[C@]12C(=O)Nc1ccc(I)cc12	none (no result: INS-1E ATP HTS, T cruzi intra)
C[C@@H]1CN([C@@H](C)CO)C(=O)c2cccc(NC(=O)Nc3ccccc3)c2O[C@H]1CN(C)Cc1ccc(C(=O)Nc2ccccc2N)cc1	none
